ChEMBL document CHEMBL1240350, “In vitro activity of CEM-101 against Streptococcus pneumoniae and Streptococcus pyogenes with defined macrolide resistance mechanisms” (Antimicrob Agents Chemother, 2010)
Converted amounts (≈) assume the structure as drawn.

How the values were obtained:
Streptococcus pyogenes [1] = assay: Antibacterial activity against macrolide-resistant Streptococcus pyogenes 237 harboring mutation in L4 ribosomal protein after 20 passages and 10 compound-free subculturing by retest method
Streptococcus pyogenes [2] = assay: Antibacterial activity against macrolide-resistant Streptococcus pyogenes 2094 harboring erm(A) gene after overnight incubation by agar dilution method
Streptococcus pyogenes [3] = assay: Antibacterial activity against Streptococcus pyogenes harboring mutation in L4 ribosomal protein after overnight incubation by agar dilution method; type: functional
Summary of the method: (§1)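 Clinical isolates collected 1998–2008, with macrolide-resistance genes confirmed by PCR. MICs by agar dilution on Mueller-Hinton agar with 5% sheep blood. Inoculum 10^4 CFU/spot, incubated overnight at 35°C in ambient air. S. pneumoniae ATCC 49619 was the quality-control strain in every run.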

Streptococcus pyogenes [4] = assay: Antibacterial activity against Streptococcus pyogenes harboring erm(A) gene after overnight incubation by agar dilution method; type: functional
Summary of the method: as §1

Streptococcus pneumoniae [5] = assay: Antibacterial activity against macrolide-susceptible Streptococcus pneumoniae after overnight incubation by agar dilution method; type: functional
Summary of the method: (§2)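 Agar dilution MICs on Mueller-Hinton agar with 5% sheep blood. Inoculum 10^4 CFU/spot, incubated overnight at 35°C in ambient air. Clinical S. pneumoniae or group A streptococcal isolates; resistance genotypes (erm(B), erm(A), mef(A)/mef(E)) were assigned by PCR. S. pneumoniae ATCC 49619 served as QC strain in each run. Range, MIC50 and MIC90 reported per phenotype group.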

Streptococcus pneumoniae [6] = assay: Antibacterial activity against Streptococcus pneumoniae harboring erm(A) gene after overnight incubation by agar dilution method; type: functional
Summary of the method: as §1

Streptococcus pneumoniae [7] = assay: Antibacterial activity against macrolide-susceptible Streptococcus pneumoniae 7127 harboring S20N mutation in L4 ribosomal protein and A105V mutation in L22 ribosomal protein after 43 passages and 10 compound-free subculturing by retest method; type: functional
Streptococcus pneumoniae [8] = assay: Antibacterial activity against macrolide-resistant Streptococcus pneumoniae 3009 harboring mutation in 23S rRNA after overnight incubation by agar dilution method; type: functional
Streptococcus pneumoniae [9] = assay: Antibacterial activity against quinolone-susceptible Streptococcus pneumoniae after overnight incubation by agar dilution method; type: functional
Summary of the method: (§3)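 Agar dilution on Mueller-Hinton agar supplemented with 5% sheep blood. Inoculum 10^4 CFU/spot, incubated overnight at 35°C in ambient air. Test strains were clinical pneumococcal isolates. S. pneumoniae ATCC 49619 was included as the quality control strain in each run. MIC range, MIC50 and MIC90 were reported for each susceptibility category.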

Streptococcus pneumoniae [10] = assay: Antibacterial activity against macrolide-resistant Streptococcus pneumoniae 1076 harboring erm(B) and mef(A) gene after 14 passages and 10 compound-free subculturing by retest method; type: functional
Summary of the method: (§4)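 Multistep selection by daily serial passage in subinhibitory drug concentrations. Medium was cation-adjusted Mueller-Hinton broth plus 5% lysed horse blood. Each day the next inoculum came from the tube 1–2 dilutions below the MIC whose turbidity matched the growth control, for up to 50 days. Clone MICs by CLSI macrodilution; identity to the parent confirmed by SmaI PFGE.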

Streptococcus pneumoniae [11] = assay: Antibacterial activity against macrolide-resistant Streptococcus pneumoniae 1076 harboring erm(B) and mef(A) gene after overnight incubation by agar dilution method; type: functional
Streptococcus pneumoniae [12] = assay: Antibacterial activity against Streptococcus pneumoniae harboring erm(B) gene after overnight incubation by agar dilution method; type: functional
Summary of the method: as §1

Streptococcus pyogenes [13] = assay: Antibacterial activity against macrolide-resistant Streptococcus pyogenes 2011 harboring mef(A) gene after overnight incubation by agar dilution method
Streptococcus pneumoniae [14] = assay: Antibacterial activity against quinolone-resistant Streptococcus pneumoniae after overnight incubation by agar dilution method; type: functional
Summary of the method: as §3

Streptococcus pneumoniae [15] = assay: Antibacterial activity against Streptococcus pneumoniae harboring mutation in L4 ribosomal protein after overnight incubation by agar dilution method; type: functional
Summary of the method: as §1

Streptococcus pyogenes [16] = assay: Antibacterial activity against macrolide-resistant Streptococcus pyogenes 237 harboring mutation in L4 ribosomal protein after 43 passages and 10 compound-free subculturing by retest method
Streptococcus pneumoniae [17] = assay: Antibacterial activity against macrolide-resistant Streptococcus pneumoniae 1635 harboring erm(A) gene after overnight incubation by agar dilution method; type: functional
Streptococcus pneumoniae [18] = assay: Antibacterial activity against Streptococcus pneumoniae harboring mutation in 23S rRNA after overnight incubation by agar dilution method; type: functional
Summary of the method: as §1

Streptococcus pneumoniae [19] = assay: Antibacterial activity against macrolide-resistant Streptococcus pneumoniae harboring mef(A) gene after overnight incubation by agar dilution method; type: functional
Summary of the method: as §2

Streptococcus pneumoniae [20] = assay: Antibacterial activity against macrolide-resistant Streptococcus pneumoniae harboring mutation in L4 ribosomal protein after overnight incubation by agar dilution method; type: functional
Summary of the method: as §2

Streptococcus pneumoniae [21] = assay: Antibacterial activity against macrolide-resistant Streptococcus pneumoniae 24 harboring erm(B) gene after 14 passages and 10 compound-free subculturing by retest method; type: functional; conditions: Streptococcus pneumoniae, 24; read-out: MIC
Summary of the method: as §4

Streptococcus pneumoniae [22] = assay: Antibacterial activity against macrolide-resistant Streptococcus pneumoniae 1635 harboring erm(A) gene after 49 passages and 10 compound-free subculturing by retest method; type: functional
Summary of the method: as §4

Streptococcus pyogenes [23] = assay: Antibacterial activity against macrolide-susceptible Streptococcus pyogenes after overnight incubation by agar dilution method; type: functional
Summary of the method: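 Agar dilution on Mueller-Hinton agar supplemented with 5% sheep blood, inoculum 10^4 CFU/spot, read after overnight incubation at 35°C in ambient air. Clinical isolates with defined genotypes; S. pneumoniae ATCC 49619 quality control strain included in each run. MIC50/MIC90 are MICs inhibiting 50% and 90% of isolates.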

Streptococcus pneumoniae [24] = assay: Antibacterial activity against macrolide-resistant Streptococcus pneumoniae 1076 harboring erm(B) and mef(A) gene after 18 passages and 10 compound-free subculturing by retest method; type: functional
Summary of the method: as §4

Streptococcus pneumoniae [25] = assay: Antibacterial activity against macrolide-susceptible Streptococcus pneumoniae 1077 after 49 passages and 10 compound-free subculturing by retest method; type: functional
Streptococcus pneumoniae [26] = assay: Antibacterial activity against macrolide-susceptible Streptococcus pneumoniae 7127 harboring S20N mutation in L4 ribosomal protein and A105V mutation in L22 ribosomal protein after 15 passages and 10 compound-free subculturing by retest method; type: functional
Streptococcus pneumoniae [27] = assay: Antibacterial activity against macrolide-resistant Streptococcus pneumoniae 2686 harboring mutation in L4 ribosomal protein after 25 passages and 10 compound-free subculturing by retest method; type: functional
Streptococcus pyogenes [28] = assay: Antibacterial activity against macrolide-resistant Streptococcus pyogenes 2094 harboring erm(A) gene after 22 passages and 10 compound-free subculturing by retest method
Streptococcus pneumoniae [29] = assay: Antibacterial activity against macrolide-resistant Streptococcus pneumoniae 3009 harboring mutation in 23S rRNA after 25 passages and 10 compound-free subculturing by retest method; type: functional
Streptococcus pneumoniae [30] = assay: Antibacterial activity against Streptococcus pneumoniae harboring erm(B) and mef(A) gene after overnight incubation by agar dilution method; type: functional
Summary of the method: as §1

Streptococcus pneumoniae [31] = assay: Antibacterial activity against macrolide-resistant Streptococcus pneumoniae 2686 harboring mutation in L4 ribosomal protein after overnight incubation by agar dilution method; type: functional

SMILES: CCC[C@@H]1C[C@@H](C(=O)N[C@@H]([C@H]2O[C@H](SC)[C@H](O)[C@@H](O)[C@H]2O)[C@H](C)Cl)N(C)C1 [CLINDAMYCIN]
- MIC (Streptococcus pyogenes [1]): 0.03 µg/mL (≈ 0.0706 µM)
- MIC (Streptococcus pyogenes [2]): 0.06 µg/mL (≈ 0.141 µM)
- MIC (Streptococcus pyogenes [3]): 0.06 µg/mL (≈ 0.141 µM)
- MIC50 (Streptococcus pyogenes [4]): 0.125 µg/mL (≈ 0.294 µM)
- MIC90 (Streptococcus pyogenes [4]): 0.25 µg/mL (≈ 0.588 µM)
- MIC50 (Streptococcus pneumoniae [5]): 0.03 µg/mL (≈ 0.0706 µM)
- MIC90 (Streptococcus pneumoniae [5]): 0.06 µg/mL (≈ 0.141 µM)
- MIC (Streptococcus pneumoniae [6]): 0.125 µg/mL (≈ 0.294 µM)
- MIC (Streptococcus pneumoniae [7]): 0.25 µg/mL (≈ 0.588 µM)
- MIC (Streptococcus pneumoniae [8]): 1 µg/mL (≈ 2.35 µM)
- MIC50 (Streptococcus pneumoniae [9]): 0.06 µg/mL (≈ 0.141 µM)
- MIC90 (Streptococcus pneumoniae [9]): > 64 µg/mL
- MIC (Streptococcus pneumoniae [10]): > 64 µg/mL
- MIC (Streptococcus pneumoniae [11]): 64 µg/mL (≈ 151 µM)
- MIC50 (Streptococcus pneumoniae [12]): > 64 µg/mL
- MIC (Streptococcus pyogenes [13]): 0.06 µg/mL (≈ 0.141 µM)
- MIC50 (Streptococcus pneumoniae [14]): 0.03 µg/mL (≈ 0.0706 µM)
- MIC90 (Streptococcus pneumoniae [14]): 64 µg/mL (≈ 151 µM)
- MIC50 (Streptococcus pneumoniae [15]): 0.06 µg/mL (≈ 0.141 µM)
- MIC90 (Streptococcus pneumoniae [15]): 0.125 µg/mL (≈ 0.294 µM)
- MIC (Streptococcus pyogenes [16]): 1 µg/mL (≈ 2.35 µM)
- MIC (Streptococcus pneumoniae [17]): 0.06 µg/mL (≈ 0.141 µM)
- MIC (Streptococcus pneumoniae [18]): 0.03 µg/mL (≈ 0.0706 µM)
- MIC50 (Streptococcus pneumoniae [19]): 0.06 µg/mL (≈ 0.141 µM)
- MIC90 (Streptococcus pneumoniae [19]): 0.06 µg/mL (≈ 0.141 µM)
- MIC50 (Streptococcus pneumoniae [20]): 0.06 µg/mL (≈ 0.141 µM)
- MIC90 (Streptococcus pneumoniae [20]): 0.125 µg/mL (≈ 0.294 µM)
- MIC (Streptococcus pneumoniae [21]): > 64 µg/mL
- MIC (Streptococcus pneumoniae [22]): 0.25 µg/mL (≈ 0.588 µM)
- MIC50 (Streptococcus pyogenes [23]): 0.06 µg/mL (≈ 0.141 µM)
- MIC90 (Streptococcus pyogenes [23]): 0.06 µg/mL (≈ 0.141 µM)
- MIC (Streptococcus pneumoniae [24]): > 64 µg/mL
- MIC (Streptococcus pneumoniae [25]): 8 µg/mL (≈ 18.8 µM)
- MIC (Streptococcus pneumoniae [26]): 1 µg/mL (≈ 2.35 µM)
- MIC (Streptococcus pneumoniae [27]): 0.03 µg/mL (≈ 0.0706 µM)
- MIC (Streptococcus pyogenes [28]): > 64 µg/mL
- MIC (Streptococcus pneumoniae [29]): 1 µg/mL (≈ 2.35 µM)
- MIC50 (Streptococcus pneumoniae [30]): 0.06 µg/mL (≈ 0.141 µM)
- MIC (Streptococcus pneumoniae [31]): 0.03 µg/mL (≈ 0.0706 µM)
